{"source": "paper PMC9116722", "about": "(Cancer chemotherapy and pharmacology, 2022)", "assay": "Adverse events", "assay_type": "in vivo, human", "conditions": "BRCAmut", "procedure,_shortened": "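Patients with germline BRCA-mutated cancers, or BRCA-wildtype TNBC or platinum-refractory ovarian cancer, took oral drug continuously twice daily in 28-day cycles. There were nine dose levels from 50 to 500 mg BID under 3+3 escalation, run separately per cohort after the first DLT. Toxicities were graded by CTCAE v4.0, with DLTs assessed during cycle 1.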", "data": [{"compound": "C[C@]1(c2nc3c(C(N)=O)cccc3[nH]2)CCCN1", "note": "[veliparib]", "values": [{"measurement": "Anemia, Grade 3", "setting": "DL3 100/100 mg AM/PM", "result": "0 number of patients (%)"}, {"measurement": "Anemia, Grade 4", "setting": "DL3 100/100 mg AM/PM", "result": "0 number of patients (%)"}, {"measurement": "Any Grade 3/4 toxicity", "setting": "DL3 100/100 mg AM/PM", "result": "0 number of patients (%)"}, {"measurement": "Any Grade 3 toxicity", "setting": "DL3 100/100 mg AM/PM", "result": "0 number of patients (%)"}, {"measurement": "Any Grade 4 toxicity", "setting": "DL3 100/100 mg AM/PM", "result": "0 number of patients (%)"}, {"measurement": "Appendicitis, Grade 3", "setting": "DL3 100/100 mg AM/PM", "result": "0 number of patients (%)"}, {"measurement": "Aspartate aminotransferase increased, Grade 3", "setting": "DL3 100/100 mg AM/PM", "result": "0 number of patients (%)"}, {"measurement": "Dehydration, Grade 3", "setting": "DL3 100/100 mg AM/PM", "result": "0 number of patients (%)"}, {"measurement": "Dyspnea, Grade 4", "setting": "DL3 100/100 mg AM/PM", "result": "0 number of patients (%)"}, {"measurement": "Fatigue, Grade 3", "setting": "DL3 100/100 mg AM/PM", "result": "0 number of patients (%)"}, {"measurement": "Headache, Grade 3", "setting": "DL3 100/100 mg AM/PM", "result": "0 number of patients (%)"}, {"measurement": "Hypophosphatemia, Grade 3", "setting": "DL3 100/100 mg AM/PM", "result": "0 number of patients (%)"}, {"measurement": "Lymphocyte count decreased, Grade 3", "setting": "DL3 100/100 mg AM/PM", "result": "0 number of patients (%)"}, {"measurement": "Lymphocyte count decreased, Grade 4", "setting": "DL3 100/100 mg AM/PM", "result": "0 number of patients (%)"}, {"measurement": "Nausea, Grade 3", "setting": "DL3 100/100 mg AM/PM", "result": "0 number of patients (%)"}, {"measurement": "Platelet count decreased, Grade 4", "setting": "DL3 100/100 mg AM/PM", "result": "0 number of patients (%)"}, {"measurement": "Thromboembolic event, Grade 3", "setting": "DL3 100/100 mg AM/PM", "result": "0 number of patients (%)"}, {"measurement": "Thromboembolic event, Grade 4", "setting": "DL3 100/100 mg AM/PM", "result": "0 number of patients (%)"}, {"measurement": "Urinary tract infection, Grade 3", "setting": "DL3 100/100 mg AM/PM", "result": "0 number of patients (%)"}, {"measurement": "Abdominal pain, Grade 3", "setting": "DL6 200/200 mg AM/PM", "result": "0 number of patients (%)"}, {"measurement": "Alkaline phosphatase increased, Grade 3", "setting": "DL6 200/200 mg AM/PM", "result": "0 number of patients (%)"}, {"measurement": "Anemia, Grade 3", "setting": "DL6 200/200 mg AM/PM", "result": "0 number of patients (%)"}, {"measurement": "Anemia, Grade 4", "setting": "DL6 200/200 mg AM/PM", "result": "0 number of patients (%)"}, {"measurement": "Any Grade 3/4 toxicity", "setting": "DL6 200/200 mg AM/PM", "result": "0 number of patients (%)"}, {"measurement": "Any Grade 3 toxicity", "setting": "DL6 200/200 mg AM/PM", "result": "0 number of patients (%)"}, {"measurement": "Any Grade 4 toxicity", "setting": "DL6 200/200 mg AM/PM", "result": "0 number of patients (%)"}, {"measurement": "Appendicitis, Grade 3", "setting": "DL6 200/200 mg AM/PM", "result": "0 number of patients (%)"}, {"measurement": "Aspartate aminotransferase increased, Grade 3", "setting": "DL6 200/200 mg AM/PM", "result": "0 number of patients (%)"}, {"measurement": "Dehydration, Grade 3", "setting": "DL6 200/200 mg AM/PM", "result": "0 number of patients (%)"}, {"measurement": "Dyspnea, Grade 4", "setting": "DL6 200/200 mg AM/PM", "result": "0 number of patients (%)"}, {"measurement": "Fatigue, Grade 3", "setting": "DL6 200/200 mg AM/PM", "result": "0 number of patients (%)"}, {"measurement": "Headache, Grade 3", "setting": "DL6 200/200 mg AM/PM", "result": "0 number of patients (%)"}, {"measurement": "Hypophosphatemia, Grade 3", "setting": "DL6 200/200 mg AM/PM", "result": "0 number of patients (%)"}, {"measurement": "Lymphocyte count decreased, Grade 3", "setting": "DL6 200/200 mg AM/PM", "result": "0 number of patients (%)"}, {"measurement": "Lymphocyte count decreased, Grade 4", "setting": "DL6 200/200 mg AM/PM", "result": "0 number of patients (%)"}, {"measurement": "Nausea, Grade 3", "setting": "DL6 200/200 mg AM/PM", "result": "0 number of patients (%)"}, {"measurement": "Platelet count decreased, Grade 4", "setting": "DL6 200/200 mg AM/PM", "result": "0 number of patients (%)"}, {"measurement": "Thromboembolic event, Grade 3", "setting": "DL6 200/200 mg AM/PM", "result": "0 number of patients (%)"}, {"measurement": "Thromboembolic event, Grade 4", "setting": "DL6 200/200 mg AM/PM", "result": "0 number of patients (%)"}, {"measurement": "Urinary tract infection, Grade 3", "setting": "DL6 200/200 mg AM/PM", "result": "0 number of patients (%)"}, {"measurement": "Abdominal pain, Grade 3", "setting": "DL7 300/300 mg AM/PM", "result": "0 number of patients (%)"}, {"measurement": "Alkaline phosphatase increased, Grade 3", "setting": "DL7 300/300 mg AM/PM", "result": "0 number of patients (%)"}, {"measurement": "Anemia, Grade 3", "setting": "DL7 300/300 mg AM/PM", "result": "0 number of patients (%)"}, {"measurement": "Anemia, Grade 4", "setting": "DL7 300/300 mg AM/PM", "result": "0 number of patients (%)"}, {"measurement": "Any Grade 3/4 toxicity", "setting": "DL7 300/300 mg AM/PM", "result": "2 (33) number of patients (%)"}, {"measurement": "Any Grade 3 toxicity", "setting": "DL7 300/300 mg AM/PM", "result": "2 (33) number of patients (%)"}, {"measurement": "Any Grade 4 toxicity", "setting": "DL7 300/300 mg AM/PM", "result": "0 number of patients (%)"}, {"measurement": "Appendicitis, Grade 3", "setting": "DL7 300/300 mg AM/PM", "result": "1 (17) number of patients (%)"}, {"measurement": "Aspartate aminotransferase increased, Grade 3", "setting": "DL7 300/300 mg AM/PM", "result": "0 number of patients (%)"}, {"measurement": "Dehydration, Grade 3", "setting": "DL7 300/300 mg AM/PM", "result": "0 number of patients (%)"}, {"measurement": "Dyspnea, Grade 4", "setting": "DL7 300/300 mg AM/PM", "result": "0 number of patients (%)"}, {"measurement": "Fatigue, Grade 3", "setting": "DL7 300/300 mg AM/PM", "result": "0 number of patients (%)"}, {"measurement": "Headache, Grade 3", "setting": "DL7 300/300 mg AM/PM", "result": "1 (17) number of patients (%)"}, {"measurement": "Hypophosphatemia, Grade 3", "setting": "DL7 300/300 mg AM/PM", "result": "0 number of patients (%)"}, {"measurement": "Lymphocyte count decreased, Grade 3", "setting": "DL7 300/300 mg AM/PM", "result": "1 (17) number of patients (%)"}, {"measurement": "Lymphocyte count decreased, Grade 4", "setting": "DL7 300/300 mg AM/PM", "result": "0 number of patients (%)"}, {"measurement": "Nausea, Grade 3", "setting": "DL7 300/300 mg AM/PM", "result": "0 number of patients (%)"}, {"measurement": "Platelet count decreased, Grade 4", "setting": "DL7 300/300 mg AM/PM", "result": "0 number of patients (%)"}, {"measurement": "Thromboembolic event, Grade 3", "setting": "DL7 300/300 mg AM/PM", "result": "0 number of patients (%)"}, {"measurement": "Thromboembolic event, Grade 4", "setting": "DL7 300/300 mg AM/PM", "result": "0 number of patients (%)"}, {"measurement": "Urinary tract infection, Grade 3", "setting": "DL7 300/300 mg AM/PM", "result": "0 number of patients (%)"}, {"measurement": "Abdominal pain, Grade 3", "setting": "DL8 400/400 mg AM/PM", "result": "2 (6) number of patients (%)"}, {"measurement": "Alkaline phosphatase increased, Grade 3", "setting": "DL8 400/400 mg AM/PM", "result": "0 number of patients (%)"}, {"measurement": "Anemia, Grade 3", "setting": "DL8 400/400 mg AM/PM", "result": "1 (3) number of patients (%)"}, {"measurement": "Anemia, Grade 4", "setting": "DL8 400/400 mg AM/PM", "result": "0 number of patients (%)"}, {"measurement": "Any Grade 3/4 toxicity", "setting": "DL8 400/400 mg AM/PM", "result": "11 (32) number of patients (%)"}, {"measurement": "Any Grade 3 toxicity", "setting": "DL8 400/400 mg AM/PM", "result": "11 (32) number of patients (%)"}, {"measurement": "Any Grade 4 toxicity", "setting": "DL8 400/400 mg AM/PM", "result": "1 (3) number of patients (%)"}, {"measurement": "Appendicitis, Grade 3", "setting": "DL8 400/400 mg AM/PM", "result": "0 number of patients (%)"}, {"measurement": "Aspartate aminotransferase increased, Grade 3", "setting": "DL8 400/400 mg AM/PM", "result": "0 number of patients (%)"}, {"measurement": "Dehydration, Grade 3", "setting": "DL8 400/400 mg AM/PM", "result": "1 (3) number of patients (%)"}, {"measurement": "Dyspnea, Grade 4", "setting": "DL8 400/400 mg AM/PM", "result": "0 number of patients (%)"}, {"measurement": "Fatigue, Grade 3", "setting": "DL8 400/400 mg AM/PM", "result": "1 (3) number of patients (%)"}, {"measurement": "Headache, Grade 3", "setting": "DL8 400/400 mg AM/PM", "result": "0 number of patients (%)"}, {"measurement": "Hypophosphatemia, Grade 3", "setting": "DL8 400/400 mg AM/PM", "result": "1 (3) number of patients (%)"}, {"measurement": "Lymphocyte count decreased, Grade 3", "setting": "DL8 400/400 mg AM/PM", "result": "7 (21) number of patients (%)"}, {"measurement": "Lymphocyte count decreased, Grade 4", "setting": "DL8 400/400 mg AM/PM", "result": "1 (3) number of patients (%)"}, {"measurement": "Nausea, Grade 3", "setting": "DL8 400/400 mg AM/PM", "result": "2 (6) number of patients (%)"}, {"measurement": "Platelet count decreased, Grade 4", "setting": "DL8 400/400 mg AM/PM", "result": "0 number of patients (%)"}, {"measurement": "Thromboembolic event, Grade 3", "setting": "DL8 400/400 mg AM/PM", "result": "2 (6) number of patients (%)"}, {"measurement": "Thromboembolic event, Grade 4", "setting": "DL8 400/400 mg AM/PM", "result": "0 number of patients (%)"}, {"measurement": "Urinary tract infection, Grade 3", "setting": "DL8 400/400 mg AM/PM", "result": "1 (3) number of patients (%)"}, {"measurement": "Abdominal pain, Grade 3", "setting": "DL9 500/500 mg AM/PM", "result": "0 number of patients (%)"}, {"measurement": "Alkaline phosphatase increased, Grade 3", "setting": "DL9 500/500 mg AM/PM", "result": "0 number of patients (%)"}, {"measurement": "Anemia, Grade 3", "setting": "DL9 500/500 mg AM/PM", "result": "0 number of patients (%)"}, {"measurement": "Anemia, Grade 4", "setting": "DL9 500/500 mg AM/PM", "result": "1 (14) number of patients (%)"}, {"measurement": "Any Grade 3/4 toxicity", "setting": "DL9 500/500 mg AM/PM", "result": "2 (29) number of patients (%)"}]}]}
